Source: ChEMBL document CHEMBL1131001, “Syntheses and anticholinesterase activities of (3aS)-N1, N8-bisnorphenserine, (3aS)-N1,N8-bisnorphysostigmine, their antipodal isomers, and other potential metabolites of phenserine” (J Med Chem, 1998)

Experiments:
Acetylcholinesterase [1] = molecular target: T1, Acetylcholinesterase (Homo sapiens, UniProt P22303); assay: Anticholinesterase activity against erythrocyte acetylcholinesterase (AChE) in humans.
How it was run: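 Human red blood cells, freshly collected, were washed five times in isotonic saline, lysed in 0.1 M Na3PO4 pH 7.4 with 0.5% Triton-X, and diluted 1:200. Compounds in half-log dilutions from 0.3 nM were preincubated with enzyme for 30 min at room temperature in pH 8.0 phosphate.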

Cholinesterase [2] = molecular target: T2, Cholinesterase (Homo sapiens, UniProt P06276); assay: Anticholinesterase activity against plasma Butyrylcholinesterase (BChE) in humans.; assay type: cell-free
T2 sequence (P06276 whole entry): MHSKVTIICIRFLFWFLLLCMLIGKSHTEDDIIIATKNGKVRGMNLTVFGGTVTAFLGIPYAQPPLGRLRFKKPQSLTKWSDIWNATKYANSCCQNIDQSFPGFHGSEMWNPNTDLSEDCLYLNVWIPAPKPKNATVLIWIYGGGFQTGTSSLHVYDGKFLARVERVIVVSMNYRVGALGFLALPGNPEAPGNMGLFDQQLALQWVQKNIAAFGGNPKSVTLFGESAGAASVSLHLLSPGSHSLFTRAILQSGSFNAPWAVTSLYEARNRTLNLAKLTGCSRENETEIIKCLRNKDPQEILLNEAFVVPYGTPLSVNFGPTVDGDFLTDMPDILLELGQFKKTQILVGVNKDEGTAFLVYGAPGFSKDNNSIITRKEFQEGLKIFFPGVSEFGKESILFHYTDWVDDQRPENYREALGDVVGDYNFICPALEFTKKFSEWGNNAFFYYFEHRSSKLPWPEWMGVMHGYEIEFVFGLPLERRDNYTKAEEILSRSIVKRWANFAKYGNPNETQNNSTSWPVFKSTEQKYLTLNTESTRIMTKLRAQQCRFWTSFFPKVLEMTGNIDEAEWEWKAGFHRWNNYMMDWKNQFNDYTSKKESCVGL

Acetylcholinesterase [3] = molecular target: T1, Acetylcholinesterase; assay: Anticholinesterase activity against erythrocyte acetylcholinesterase (AChE) in humans.(no detectable activity at 3*10e-5 M)
Cholinesterase [4] = molecular target: T2, Cholinesterase; assay: Anticholinesterase activity against plasma Butyrylcholinesterase (BChE) in humans.(no detectable activity at 3*10e-5 M); assay type: cell-free

T1 sequence (P22303 whole entry): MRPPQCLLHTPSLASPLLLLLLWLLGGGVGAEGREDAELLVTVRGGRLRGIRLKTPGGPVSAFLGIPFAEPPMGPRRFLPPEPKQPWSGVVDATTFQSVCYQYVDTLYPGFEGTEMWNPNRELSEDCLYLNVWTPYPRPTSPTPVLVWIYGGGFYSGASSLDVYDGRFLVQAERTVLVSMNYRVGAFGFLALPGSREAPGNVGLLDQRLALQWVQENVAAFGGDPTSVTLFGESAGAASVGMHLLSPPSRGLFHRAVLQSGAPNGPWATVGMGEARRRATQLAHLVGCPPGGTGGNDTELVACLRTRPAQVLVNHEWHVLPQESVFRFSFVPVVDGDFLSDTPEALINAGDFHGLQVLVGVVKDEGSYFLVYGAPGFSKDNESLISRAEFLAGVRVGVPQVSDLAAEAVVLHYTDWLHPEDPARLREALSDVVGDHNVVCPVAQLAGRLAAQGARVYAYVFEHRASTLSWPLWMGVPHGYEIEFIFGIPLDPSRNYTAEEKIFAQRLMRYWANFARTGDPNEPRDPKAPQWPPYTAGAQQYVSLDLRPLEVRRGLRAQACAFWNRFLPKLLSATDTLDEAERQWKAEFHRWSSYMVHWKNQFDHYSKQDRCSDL

Row | Compound | IC50 (Acetylcholinesterase [1]) [nM] | IC50 (Cholinesterase [2]) [nM] | IC50 (Acetylcholinesterase [3]) | IC50 (Cholinesterase [4])
1 | C[C@]12CCNC1Nc1ccc(OC(=O)Nc3ccccc3)cc12 (stereo not given in full) | 231 | 952 | – | –
2 | CNC(=O)Oc1ccc2c(c1)[C@]1(C)CCNC1N2 (stereo not given in full) | 10.9 | 2.4 | – | –
3 | CN1CC[C@@]2(C)c3cc(O)ccc3N(C)[C@@H]12 | – | – | No detectable activity | No detectable activity
4 | CN1CC[C@@]2(C)C3=CC(=O)C(=O)C=C3N(C)C12 (stereo not given in full) | – | – | No detectable activity | No detectable activity
5 | C[C@]12CCN(Cc3ccccc3)C1N(Cc1ccccc1)c1ccc(OC(=O)Nc3ccccc3)cc12 (stereo not given in full) | – | – | No detectable activity | No detectable activity
6 | C[C@@]12CCNC1Nc1ccc(OC(=O)Nc3ccccc3)cc12 (stereo not given in full) | – | 897 | – | –
7 | CNC(=O)Oc1ccc2c(c1)[C@@]1(C)CCN(Cc3ccccc3)C1N2Cc1ccccc1 (stereo not given in full) | 3560 | 776 | – | –
8 | CNC(=O)Oc1ccc2c(c1)[C@@]1(C)CCNC1N2 (stereo not given in full) | 1490 | 237 | – | –
9 | CNC(=O)Oc1ccc2c(c1)[C@]1(C)CCN(Cc3ccccc3)C1N2Cc1ccccc1 (stereo not given in full) | 1090 | 8.1 | – | –
10 | CN1c2ccc(OC(=O)Nc3ccccc3)cc2[C@]2(C)CCNC12 (stereo not given in full) | – | 612 | – | –
11 | C[C@@]12CCN(Cc3ccccc3)C1N(Cc1ccccc1)c1ccc(OC(=O)Nc3ccccc3)cc12 (single isomer, unassigned; (-)) | 41100 | 513 | – | –
